Screening data (PubChem)
The entries come from a sample that favours hits as a whole.
NALP1 inh – blocks the NALP1 inflammasome reconstituted in yeast; S. cerevisiae NALP1/ASC/caspase-1 growth, X-gal OD620, 72 h; inhibition, % at 10 µM; 0.61% of 280,000 active; AID 2071; in the data active = inhibition mostly above about 24%, no sharp cut-off; inactive = mostly below about 32%
NALP3 yeast inh – inhibitors of NALP3 inflammasome in yeast; inhibition, % at 10 µM; Yeast reconstituted NLRP3/ASC/caspase-1, beta-gal luminescence, 24 h; 0.39% of 330,000 active;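 active = inhibition of 50% or more; inactive = inhibition below 50%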;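 also: plate controls were induced DMSO wells for no effect and uninduced yeast grown without galactose for full effect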
Calb FLC – C. albicans growth modulation with fluconazole | C. albicans CaCi-2 + fluconazole, Alamar Blue growth, 48 h | growth inhibition, % (no concentration beside the values) | 0.57% of 300,000 active;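 active = growth inhibition above about 58% in most replicates, limit read from the data, passing the limit was not always enough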;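 also: all wells also contain fluconazole at 8 µg/ml as a sub-toxic cotreatment; 0% = median of DMSO wells and 100% = median of geldanamycin control wells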
PolyA inhibitor – blocks polyadenylation in yeast reporter cells; 0.02% of 300,000 active; activity score, % at 12 µM; S. cerevisiae SKY197-pL101 polyadenylation reporter, beta-gal luminescence; efflux-impaired pdr1/pdr3 knockout yeast; score 100 = 6 SD above DMSO;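 active = lowest replicate activity score at least 50, where 100 means six control SD above control mean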;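 also: yeast exposed to compound for 9 h at 30 °C; higher score means more reporter readthrough which indicates perturbed polyadenylation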
T cruzi inh – blocks replication of Trypanosoma cruzi. AID 1885. 1.4% of 300,000 active. inhibition, % (concentration not given with the values). T. cruzi beta-gal in NIH3T3, luminescence, 90 h;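 active = mean inhibition across valid replicates above about 55%, limit read from the data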;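 also: signal also drops with host cell toxicity which is not excluded here; 0% = plate median of DMSO wells and 100% = zero luminescence signal; higher percent means less beta-gal luminescence so fewer parasites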
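System: mouse NIH/3T3 fibroblasts infected with β-gal-expressing T. cruzi Tulahuen C4 / Input: NIH/3T3 cells, 5,000 per well / Buffer or medium: Low-serum DMEM with 2% FBS / Probe or stimulus: 5000 reporter trypomastigotes per well / Schedule: ≥90 h infection period, 3 h prior cell attachment / Measured by: GalScreen luminescence, 60 min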
L major viab – inhibitors of Leishmania major promastigote growth; Leishmania major promastigotes, resazurin fluorescence viability; inhibition, % at 10 µM; 9% of 200,000 active; AID 1063; in the data active = inhibition above about 50%;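 also: promastigotes grown with compound for 44 hours at 28 °C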
An asterisk follows results filed as active; ? = inconclusive; nt = not tested or not shown.

SMILES	NALP1 inh	NALP3 yeast inh	Calb FLC	PolyA inhibitor	T cruzi inh	L major viab
COC(=O)c1cc(S(=O)(=O)NCC2CCN(Cc3cc(C)ccc3C)CC2)c[nH]1	13	7	5	16	0	nt
N#CCC(=O)N/N=C/c1cn(Cc2cccc3ccccc23)c2ccccc12	41*	-4	6	-21	-29	nt
CCC(C)(C)n1nnnc1C(c1ccc(C)cc1)N1CCN(Cc2cccnc2)CC1 (configuration not stated)	7	6	-4	-2	11	22
Cc1cccc(C2c3[nH]c4ccccc4c3CCN2Cc2cccn2-c2ncccn2)c1 (configuration not stated)	2	11	-6	22	58*	59*
CCOc1ccc(-c2csc(NC(=O)c3ccc(S(=O)(=O)N4CCc5ccccc5C4)cc3)n2)cc1	33	17	17	9	10	5
CCN(CC)CCNC(=O)c1c(O)c2cc(OC)c(OC)cc2[nH]c1=O	3	6	4	6	-1	79*
C=CCNCCCOc1ccc(C(C)(C)c2ccccc2)cc1	36	33	-1	0	10	100*
CCOc1ccc(N2CC(C(=O)NCCN3C(=O)S/C(=C\c4ccc(OC)c(OC)c4)C3=O)CC2=O)cc1 (configuration not stated)	29	-12	-7	5	-11	3
O=[N+]([O-])C1=CC=C2C(=NC3(CCCCC3)N2O)C1=NCCc1ccccc1	14	19	2	24	4	75*
O=C(Nc1ccc(-c2csc(Nc3cccc(C(F)(F)F)c3)n2)cc1)c1ccccc1	nt	22	-10	8	79*	nt
CC1CN(c2nc3ccccc3nc2C(C#N)C(=O)OC2CCCCC2)CC(C)O1 (configuration not stated)	-2	12	-4	-10	63*	64*
COc1ccccc1C(CC(=O)Nc1ccc(C)c(C)c1)c1ccc(OC(C)C)cc1 (configuration not stated)	8	-5	-5	4	44	51*
CCC1=NNc2cccc3c(OC)ccc1c23	-6	13	-5	5	31	100*
Cc1ccc(C(=O)N/C(=C\c2ccc(C(C)C)cc2)C(=O)NCCCN2CCOCC2)cc1	23	7	1	9	-1	67*
CC(C)c1ccc(OCC(=O)N(Cc2ccco2)C2CCS(=O)(=O)C2)cc1 (configuration not stated)	-8	-11	-7	-6	34	nt
CCCc1nc(SCc2ccccn2)c2c(=O)n(C)c(=O)n(C)c2n1	0	9	-1	36	13	2
Cc1cc(C)cc(NC(=O)N2CCN(C/C=C/c3ccccc3)CC2)c1	20	-10	-24	-6	16	4
COc1ccc(C(=O)C2CCCN(Cc3cccn3-c3ccccn3)C2)c(OC)c1 (configuration not stated)	-7	27	53	0	35	92*
CCN(CC)C(=O)C1CCN(Cc2cccc(OCc3ccccc3)c2)CC1	2	17	-2	4	16	100*
O=C1c2ccccc2C(=O)c2c1ccc1c(=O)n(-c3ccccc3)[nH]c21	32	20	-54	-40	12	27
N/C(=N\OC(=O)CC1CCCCC1)c1cccc([N+](=O)[O-])c1	33	6	-10	3	-2	68*
Cc1[nH]c2ccccc2c1CCNC(=O)c1ccc2c(c1[N+](=O)[O-])C(=O)c1ccccc1C2=O	10	24	33	9	18	95*
CC(C)C1CC(CCNCc2ccc(N(C)C)cc2)(c2ccccc2)CCO1 (configuration not stated)	44	14	-5	5	30	98*
Cc1ccc(C)c(Nc2c([N+](=O)[O-])cc(C(=O)N3CC(=O)Nc4ccccc43)cc2[N+](=O)[O-])c1	23	22	15	-10	66*	96*
COc1ccc(-c2csc(N(CCCN(C)C)C(=O)c3cccs3)n2)cc1	20	15	8	-7	66*	92*
SMILES	NALP1 inh	NALP3 yeast inh	Calb FLC	PolyA inhibitor	T cruzi inh	L major viab
CCCCn1c(SCC(=O)N2c3ccccc3Sc3ccccc32)nc2c1c(=O)n(C)c(=O)n2C	16	-1	-6	-7	31	78*
CC(C)NCC(O)COCCOc1ccc(C(C)(C)C)cc1 (configuration not stated)	26	13	1	-14	32	23
CS(=O)(=O)Nc1ccccc1C(=O)NCCSc1ccc(Cl)cc1	23	19	20	3	-10	nt
CCOC(=O)C1CCN(CCC(=O)Nc2cc(C)ccc2C)CC1	16	18	2	4	1	nt
COc1ccc(Cl)cc1C(=O)Nn1c(C)nc2ccccc2c1=O	-2	16	-10	-4	-3	-3
CCSc1nnc(-c2ccc(C)cc2)c2ccccc12	45	35	93*	-29	-2	14
CCOc1ccc(C(=O)/C=C/c2cn(CN3CCN(C)CC3)c3ccccc23)cc1	-1	37	nt	nt	nt	1
CCOC(=O)CNC(=S)N(CCCN1CCCCCC1)Cc1cccs1	15	12	-32	12	16	73*
CCCCc1ccc(NC(=S)Nc2ccc(Cl)c(S(=O)(=O)N(C)C)c2)cc1	15	nt	-12	-3	3	87*
CCn1c2ccccc2c2nnc(SCc3cc(=O)n4ccsc4n3)nc21	10	nt	nt	nt	nt	nt
COc1ccc(C(=O)/C=C/c2ccc(OC)cc2OC)c(O)c1	-1	21	3	-12	-21	-5
COc1ccc(C(=O)c2oc3nc(C)cc(C)c3c2N)cc1	6	-4	-10	12	3	18
COc1cccc(CN2CCN(Cc3ccccc3C(F)(F)F)CC2)c1	24	12	4	2	0	nt
COc1ccc(Nc2cc(=O)n(C3CCCCC3)c(=O)[nH]2)c(OC)c1	15	4	0	2	23	9
Cc1cc(C)c2oc(-c3ccc(C)c(NC(=S)NC(=O)/C=C/c4ccco4)c3)nc2c1	30	24	32	8	-15	71*
CCOc1cc(S(=O)(=O)N2CCN(CC)CC2)ccc1Cl	24	28	-1	-12	9	90*
CCc1ccc(NC(=O)CNCc2ccc(OC)c(OC)c2)cc1	5	21	-1	?	3	nt
CCOC(=O)Cn1c(S(=O)(=O)Cc2ccc(F)cc2)nc(-c2ccccc2)c1-c1ccccc1	3	6	?	0	14	10
CCC1SC(CC)C(=O)N(CC(=O)Nc2ccc3c(c2)OCO3)C1=O (configuration not stated)	28	11	-16	-8	1	-3
O=C(Cc1ccccc1)c1c[nH]c(C(=O)C(Cl)(Cl)Cl)c1	-20	1	-3	-2	-11	nt
Cc1ccc(-c2noc(CSc3nnc(Cc4ccccc4)n3-c3cccc(C)c3)n2)cc1	4	7	21	-2	14	80*
C#CCNC(=O)C1=C[C@H](c2ccccc2)[C@@H](CCCO)[C@H](OCC)O1	5	14	-11	-7	-9	-9
COc1cccc(NC(=S)N(CCCN2CCCC(C)C2)Cc2cccs2)c1 (configuration not stated)	16	10	-40	12	-12	100*
O=S(=O)(c1ccc(Cl)s1)N1CCN(C/C=C/c2ccccc2)CC1	25	18	10	-2	9	83*
